Values after ≈ are worked out from the molar mass of the structure shown. Some results are limits rather than exact numbers.

For orientation: IC50 means the concentration that gives 50% inhibition. A word on the AUC: it is the area under the concentration-time curve, a measure of exposure. By Cmax is commonly meant the highest concentration seen after dosing. One may read the logD as the decadic logarithm of the distribution of all forms, ionised or not, between an organic phase and buffer at a given pH. In general, solubility refers to the concentration that dissolves in the medium under given conditions.

Data set [1] addresses T1, Leukotriene B4 receptor 2 (Homo sapiens, UniProt Q9NPC1).
T1 sequence (Q9NPC1 whole entry): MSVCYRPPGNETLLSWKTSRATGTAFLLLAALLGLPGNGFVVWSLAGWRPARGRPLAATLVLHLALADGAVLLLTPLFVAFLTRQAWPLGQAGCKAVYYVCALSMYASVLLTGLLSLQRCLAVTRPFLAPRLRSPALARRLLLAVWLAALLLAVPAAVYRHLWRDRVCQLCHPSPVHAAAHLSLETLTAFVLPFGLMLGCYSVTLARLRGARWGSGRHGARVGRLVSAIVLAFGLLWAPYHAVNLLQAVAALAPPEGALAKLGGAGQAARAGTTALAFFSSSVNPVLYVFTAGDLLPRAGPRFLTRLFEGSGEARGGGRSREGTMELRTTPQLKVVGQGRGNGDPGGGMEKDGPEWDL
The data set can be described thus: Antagonist activity at FLAG-tagged human BLT2 receptor expressed in HEK293 cells assessed as inhibition of LTB4-stimulated calcium mobilization preincubated for 10 mins before LTB4 challenge. Format: functional, cell-based.

The next data set concerns the target T2, Cytochrome P450 1A2 (Homo sapiens, UniProt P05177).
T2 sequence (P05177 whole entry): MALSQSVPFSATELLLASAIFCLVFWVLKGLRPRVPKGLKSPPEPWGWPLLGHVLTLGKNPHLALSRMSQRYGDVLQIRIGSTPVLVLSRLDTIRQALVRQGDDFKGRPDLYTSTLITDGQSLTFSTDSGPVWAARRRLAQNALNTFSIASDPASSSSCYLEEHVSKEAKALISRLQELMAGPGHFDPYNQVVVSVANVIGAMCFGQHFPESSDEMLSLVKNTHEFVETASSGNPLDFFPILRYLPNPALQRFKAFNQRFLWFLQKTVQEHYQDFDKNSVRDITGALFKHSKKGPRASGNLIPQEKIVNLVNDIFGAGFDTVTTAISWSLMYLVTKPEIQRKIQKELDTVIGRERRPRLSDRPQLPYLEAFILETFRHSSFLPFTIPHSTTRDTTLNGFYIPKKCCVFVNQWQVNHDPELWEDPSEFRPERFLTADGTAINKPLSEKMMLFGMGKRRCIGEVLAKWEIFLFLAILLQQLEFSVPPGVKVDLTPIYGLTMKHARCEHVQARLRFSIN
The experiment in a line: Inhibition of CYP1A2 by fluorescence method. Format: ADME. The essentials: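 Cytochrome P450 high-throughput panel (1A2, 2D6, 2C9, 2C19, 3A4) using fluorogenic substrates; IC50 reported.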

The next data set has as its target Cytochrome P450 2D6 (Homo sapiens, UniProt P10635). The experiment in a line: Inhibition of CYP2D6 fluorescence method. Format: ADME. The method, boiled down: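 High-throughput CYP panel covering 1A2, 2D6, 2C9, 2C19 and 3A4, using fluorogenic substrates. IC50 was determined in μM.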
In data set [2] the test system is Rattus norvegicus. The experiment in a line: Toxicity in rat assessed as alkaline phosphatase level at 40 mg/kg, po qd treated for 14 days. Format: organism-based. Also on record: dose 40 mg/kg, route oral. The settings on record: in vivo, 336 h. The method, boiled down: (§1)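 Male Han-Wistar rats (200-230 g), n = 4 per group, were given 40 or 400 (mg/kg)/day orally for 14 days in 2% Klucel LF/0.1% Tween-80 versus vehicle. Body weight was recorded at pretreatment and on days 1, 8 and 14, and food intake weekly. Clinical chemistry was sampled on day 5 and at necropsy. Organs were formalin-fixed and H&E stained. Data are given as mean ± SD and analysed by Bartlett's test.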

Data set [3] can be described thus: AUC (0 to 24hrs) in rat at 40 mg/kg, po qd treated for 14 days. The class given is ADME, organism-based. Also on record: time < 24 hr, dose 40 mg/kg, route oral. The settings on record: plasma. The method, boiled down: (§2)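 Male Han-Wistar rats (200-230 g) dosed orally once daily for 14 days in 2% Klucel LF/0.1% Tween-80 in water, n = 4 per group. Blood was taken from the retro-orbital sinus under isoflurane/O2 anesthesia, and plasma was separated by cold centrifugation and stored at -70 C until analysis. Exposure values refer to day 14.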

Data set [4] is described as follows: AUC(0 to 24hrs) in rat at 400 mg/kg, po qd treated for 14 days. The class given is ADME, organism-based. Also on record: time < 24 hr, dose 400 mg/kg, route oral. The settings on record: plasma. The essentials: as §2
Data set [5] in a line: Cmax in rat at 40 mg/kg, po qd treated for 14 days. The class given is ADME, organism-based. Also on record: dose 40 mg/kg, route oral. Conditions: in vivo; call rule not given here. The method, boiled down:
as §2

Data set [6] can be described thus: Cmax in rat at 400 mg/kg, po qd treated for 14 days. Format: ADME, organism-based. Also on record: dose 400 mg/kg, route oral. The settings on record: in vivo. The method, boiled down:
as §2

Data set [7] relates to Rattus norvegicus. The experiment in a line: Toxicity in rat assessed as effect on food consumption at 400 mg/kg, po qd treated for 14 days. Format: organism-based. Also on record: dose 400 mg/kg, route oral. The settings on record: in vivo, 336 h. The essentials:
as §1

Data set [8] has as its system Rattus norvegicus. The experiment in a line: Hepatotoxicity in rat assessed as increase in ALT level at 40 mg/kg, po qd after 15 days. Also on record: dose 40 mg/kg, route oral. The class given is toxicity, organism-based. The settings on record: in vivo, 360 h. The method, boiled down: as §1
The subject of data set [9] is Rattus norvegicus. The experiment in a line: Hepatotoxicity in rat assessed as increase in ALT level at 400 mg/kg, po qd treated after 15 days. The class given is toxicity, organism-based. Also on record: dose 400 mg/kg, route oral. Conditions: in vivo, 360 h. The essentials:
as §1

Data set [10] can be described thus: Lipophilicity, log D of compound at pH 7.4. Conditions: buffer.
The nature of data set [11]: Solubility of compound in small intestinal contents in the fed state at pH 5. Format: ADME. The method, boiled down:
(§3)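 Solubility measured in simulated intestinal fluid at pH 5.0 (fed) or pH 6.5 (fasted), reported in μg/mL.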

Data set [12] in a line: Solubility of compound in small intestinal contents in the fasted state at pH 6.5. Format: ADME. The essentials: as §3
The target in data set [13] is T3, Voltage-gated inwardly rectifying potassium channel KCNH2 (Homo sapiens, UniProt Q12809). The data set can be described thus: Inhibition of human ERG expressed in CHO cells assessed as reduction of current amplitude.
T3 sequence (Q12809 whole entry): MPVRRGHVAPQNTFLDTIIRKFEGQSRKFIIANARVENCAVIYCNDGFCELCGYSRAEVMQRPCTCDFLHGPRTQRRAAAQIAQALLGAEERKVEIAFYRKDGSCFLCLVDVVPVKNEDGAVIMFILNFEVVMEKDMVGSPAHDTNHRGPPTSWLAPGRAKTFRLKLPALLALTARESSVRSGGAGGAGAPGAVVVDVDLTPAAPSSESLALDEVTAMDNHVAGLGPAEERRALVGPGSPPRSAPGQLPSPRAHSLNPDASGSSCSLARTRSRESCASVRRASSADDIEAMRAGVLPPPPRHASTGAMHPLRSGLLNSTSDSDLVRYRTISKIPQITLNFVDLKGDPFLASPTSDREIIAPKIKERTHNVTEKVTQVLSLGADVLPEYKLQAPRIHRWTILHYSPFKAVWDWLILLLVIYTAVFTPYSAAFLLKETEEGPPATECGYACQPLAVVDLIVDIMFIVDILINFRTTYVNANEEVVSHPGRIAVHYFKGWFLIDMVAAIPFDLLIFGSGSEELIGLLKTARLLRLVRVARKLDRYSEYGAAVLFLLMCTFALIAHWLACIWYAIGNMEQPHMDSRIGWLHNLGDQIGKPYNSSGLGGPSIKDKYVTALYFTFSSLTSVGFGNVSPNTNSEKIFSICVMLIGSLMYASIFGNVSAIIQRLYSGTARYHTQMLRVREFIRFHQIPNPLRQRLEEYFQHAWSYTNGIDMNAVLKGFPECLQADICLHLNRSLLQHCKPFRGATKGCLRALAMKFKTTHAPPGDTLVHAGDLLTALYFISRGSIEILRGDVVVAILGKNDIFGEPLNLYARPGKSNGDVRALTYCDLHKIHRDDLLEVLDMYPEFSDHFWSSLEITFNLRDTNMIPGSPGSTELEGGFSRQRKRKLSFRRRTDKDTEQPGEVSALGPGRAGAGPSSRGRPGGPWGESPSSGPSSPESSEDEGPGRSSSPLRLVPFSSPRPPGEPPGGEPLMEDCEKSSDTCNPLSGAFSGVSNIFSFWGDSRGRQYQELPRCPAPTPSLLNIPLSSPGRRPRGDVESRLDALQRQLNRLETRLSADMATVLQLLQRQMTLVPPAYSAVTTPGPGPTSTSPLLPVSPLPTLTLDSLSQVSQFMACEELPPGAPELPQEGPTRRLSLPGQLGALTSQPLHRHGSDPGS
Data set [14] addresses T3, Voltage-gated inwardly rectifying potassium channel KCNH2. The data set can be described thus: Inhibition of human ERG expressed in CHO cells at 3 uM assessed as reduction of current amplitude.
The target of a further data set is Cytochrome P450 2C9 (Homo sapiens, UniProt P11712). The data set can be described thus: Inhibition of CYP2C9 by LC/MS method. Format: ADME.
Chain of Cytochrome P450 2C9 (P11712 whole entry): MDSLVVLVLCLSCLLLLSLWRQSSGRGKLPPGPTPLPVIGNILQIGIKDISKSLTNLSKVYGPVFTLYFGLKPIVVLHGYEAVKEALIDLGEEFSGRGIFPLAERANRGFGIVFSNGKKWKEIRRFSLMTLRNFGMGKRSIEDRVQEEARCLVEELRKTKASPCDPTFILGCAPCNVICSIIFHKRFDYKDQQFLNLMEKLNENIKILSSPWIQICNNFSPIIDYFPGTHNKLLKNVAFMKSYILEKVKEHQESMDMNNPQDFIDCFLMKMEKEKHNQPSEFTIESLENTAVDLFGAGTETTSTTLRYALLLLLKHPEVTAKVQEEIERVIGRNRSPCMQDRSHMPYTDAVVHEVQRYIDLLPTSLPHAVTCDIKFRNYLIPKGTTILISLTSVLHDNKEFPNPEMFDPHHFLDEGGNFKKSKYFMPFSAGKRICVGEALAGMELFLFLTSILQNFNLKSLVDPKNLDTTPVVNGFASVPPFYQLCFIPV
The test system of data set [15] is Hepatocyte. The experiment in a line: Metabolic stability in human hepatocytes assessed as compound metabolized after 3 hrs. The class given is ADME, cell-based. The essentials: (§4)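 Cryopreserved hepatocytes at 1.5 million cells/mL (pooled human male/female N = 10, male CD1 mouse, SD rat, beagle dog, cyno monkey) were incubated in Leibovitz medium with 1% FBS and 10 μM substrate. Incubation ran 3 h at 37 C with shaking and was stopped with methanol. Cell-free controls used hepatocyte incubation medium. Parent and metabolites were quantified by UV peak area at 232-242 nm, assuming equal extinction coefficients.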

Data set [16] can be described thus: Metabolic stability in CD1 mouse hepatocytes assessed as compound metabolized after 3 hrs. The class given is ADME, cell-based, Hepatocyte. The essentials:
as §4

Data set [17] relates to Hepatocyte. The experiment in a line: Metabolic stability in Sprague-Dawley rat hepatocytes assessed as compound metabolized after 3 hrs. Format: ADME, cell-based. The method, boiled down: as §4
Data set [18] is described as follows: Metabolic stability in Beagle dog hepatocytes assessed as compound metabolized after 3 hrs. Format: ADME, cell-based, Canis lupus familiaris, Hepatocyte. The essentials: as §4
Data set [19] can be described thus: Metabolic stability in cynomolgus monkey hepatocytes assessed as compound metabolized after 3 hrs. Format: ADME, cell-based, Macaca fascicularis, Hepatocyte. The essentials: as §4
Data set [20] is described as follows: Metabolic stability of compound assessed as remaining level in cell free assay. Format: ADME. The essentials:
as §4

The test system of data set [21] is Rattus norvegicus. The data set can be described thus: Metabolic stability of compound in rat plasma assessed as acylglucuronide isomers formed at 400 mg/kg, po. The settings on record: in vivo.

Chain of Cytochrome P450 2D6 (P10635 whole entry): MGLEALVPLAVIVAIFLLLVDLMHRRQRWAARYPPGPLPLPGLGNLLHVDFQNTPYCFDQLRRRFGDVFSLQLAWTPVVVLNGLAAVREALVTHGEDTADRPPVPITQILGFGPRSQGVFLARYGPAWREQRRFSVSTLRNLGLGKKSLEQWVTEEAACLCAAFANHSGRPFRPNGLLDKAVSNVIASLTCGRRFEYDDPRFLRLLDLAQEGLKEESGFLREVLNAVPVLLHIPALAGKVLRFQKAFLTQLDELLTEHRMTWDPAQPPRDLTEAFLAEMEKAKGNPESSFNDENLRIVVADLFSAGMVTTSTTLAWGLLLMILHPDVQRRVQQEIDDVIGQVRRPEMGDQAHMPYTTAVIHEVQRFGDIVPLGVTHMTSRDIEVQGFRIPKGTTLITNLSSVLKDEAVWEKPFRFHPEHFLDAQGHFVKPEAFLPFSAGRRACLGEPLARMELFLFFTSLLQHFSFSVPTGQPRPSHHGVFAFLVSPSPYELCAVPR

As to `O=C(O)CCCOc1cccc(CCCCCCOc2cc(-c3cccc(F)c3)cc(-c3ccc4c(c3)OCO4)c2)c1CCC(=O)O`, the IC50 in data set [1] was 0.194 µM; at Cytochrome P450 1A2 it was > 7.5 µM; at Cytochrome P450 2D6, > 7.5 µM. Further, the Activity entry is reported as “Non-toxic” in the data set on Rattus norvegicus [2], “Non-toxic” with Rattus norvegicus [7], 35 IU/L in the data set on Rattus norvegicus [8] and 121 IU/L with Rattus norvegicus [9]. Also, the AUC at 24 h in data set [3] stood at 80.6 µg·h/mL; in data set [4], 1870 µg·h/mL. The values for the Cmax in data set [5] and in data set [6] were 11.3 µg/mL and 124 µg/mL, respectively.

As for `O=C(O)CCCOc1cccc(CCCCCCOc2cc(-c3ccsc3)cc(-c3ccc4c(c3)OCO4)c2)c1CCC(=O)O`, the IC50 in data set [1] is 0.164 µM; in data set [13], > 3 µM; against Cytochrome P450 1A2 it was > 7.5 µM; on Cytochrome P450 2D6, > 7.5 µM; against Cytochrome P450 2C9 it was 22.5 µM. For the same compound, the log distribution coefficient (logD) in [10] came to 2.34. The solubility in data set [11] stood at 32.9 µg/mL (≈ 52.2 µM); in data set [12], 34.6 µg/mL (≈ 54.9 µM). Moreover, the INH entry in [14] was “Not Active”. The Activity entry is “Non-toxic” in the data set with Rattus norvegicus [2]; 17.3% in the data set on Hepatocyte [15]; 16.9% in data set [16]; 20.4% in the data set with Hepatocyte [17]; 27.8% in data set [18]; 7.7% in data set [19]. The Activity is reported as 100% in data set [20], “Non-toxic” in the data set on Rattus norvegicus [7], 38 IU/L with Rattus norvegicus [8] and 125 IU/L with Rattus norvegicus [9]. Moreover, the Stability in the data set with Rattus norvegicus [21] is recorded as 6%.

(Values after ChEMBL document CHEMBL1158546, “Discovery of novel and potent leukotriene B4 receptor antagonists. Part 1” (J Med Chem, 2010).)
